The values that follow come from PMC10449972 (Clinical Pharmacokinetics, 2023).

Series [1] concerns hepatic HSD-1. The conditions noted are these: lowest daily dose of 1 mg ABT-384, last day of dosing; cited from earlier work.
Series [2] has as its target T1, hepatic HSD-1 (Homo sapiens, UniProt P28845). Put plainly: Hepatic HSD-1 activity, urinary ratio. The class given is in vivo, human (healthy adults). Particulars: regimens as low as 0.2 mg once daily, lowest dose tested. In outline:
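Healthy adults in low-dose multiple-dose cohorts were given oral test compound: 3 mg loading then 0.2 mg once daily (days 2–14); 0.4 mg once daily (days 1–14); or 0.7 or 2 mg single dose, 6-day washout, then once daily (days 7–20). First-morning urine was collected predose and on scheduled days, and steroids were measured by LC-MS/MS. Activity ratio was fitted against time-matched model-predicted plasma concentration using a sigmoid inhibitory Imax model.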

Series [3] has as its target T2, HSD-1 (Homo sapiens, UniProt P28845). Put plainly: TMDD model component: binding of SPI-62 to its pharmacological target HSD-1. The class given is in vivo, human (healthy adults). The procedure, abridged: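 Target-binding component of the simultaneous population PK/PD fit. Drug in the central compartment binds HSD-1 with a second-order association constant (Kon) to form a complex. The complex dissociates with a first-order constant (Koff). Rtotal is the total HSD-1 amount. Data were pooled plasma concentrations from single- and multiple-dose trials plus urinary HSD-1 activity from multiple-dose cohorts. Kd was derived as Koff/Kon, and IIV was exponential.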

For the next series, the target named is human HSD-1. The conditions noted are these: measured in vitro; cited from earlier work.
Another series has as its system HSD-2. Particulars: cited from earlier work.
In series [4] the target is T2, HSD-1. The conditions noted are these: earlier TMDD model; cited from earlier work.
The conditions of series [5]: single dose of 0.7 mg SPI-62, plasma; cited from earlier work.
The target in series [6] is T1, hepatic HSD-1. Particulars: cited from earlier work.

In general, Kd refers to the concentration at which binding is half-saturated. Lower therefore signals tighter binding. One may read the Ki as the equilibrium dissociation constant of an inhibitor or competing ligand from its target.

T1 sequence (P28845 whole entry): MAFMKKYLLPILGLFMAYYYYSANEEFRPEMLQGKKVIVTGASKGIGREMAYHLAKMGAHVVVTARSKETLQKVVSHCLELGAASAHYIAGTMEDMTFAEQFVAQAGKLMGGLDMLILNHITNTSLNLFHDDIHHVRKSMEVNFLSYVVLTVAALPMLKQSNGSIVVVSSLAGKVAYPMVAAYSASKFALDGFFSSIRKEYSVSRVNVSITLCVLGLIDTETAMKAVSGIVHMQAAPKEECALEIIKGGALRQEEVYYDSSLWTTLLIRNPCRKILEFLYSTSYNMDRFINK
T2 sequence (P28845 whole entry): as above

Consider `CC(C)(C(=O)NC1C2CC3CC1CC(C(N)=O)(C3)C2)N1CCN(c2ccc(C(F)(F)F)cn2)CC1` (stereo not drawn) [ABT-384], for which the “Hepatic HSD-1 inhibition” value in the series on hepatic HSD-1 [1] is “full hepatic HSD-1 inhibition”.
On to `Cn1c(-c2ccc(C(N)=O)cc2F)nnc1C(C)(C)Oc1c(F)cc(Cl)cc1F` [SPI-62], for which the “Inhibition of hepatic HSD-1” value at hepatic HSD-1 [2] is listed as “almost complete inhibition”. At HSD-1 [3], this molecule returned an equilibrium dissociation constant (Kd) of 0.0272 nM. At HSD-1 [3] (calculated from TMDD model estimates), the “Kd, ratio of Koff and Kon” value was 0.0272 nM. Further, the “Target capacity (Rtot) expressed as amount of SPI-62” value on HSD-1 [3] (corresponds to 5460 nmol) was “approximately 2.2 mg”. Also, the “Kon, second-order association rate constant” value at HSD-1 [3] (estimated, final PK/PD model) was 2.34e+06 M⁻¹ s⁻¹. The Ki on human HSD-1 is 5.3 nM. In the series on HSD-2, the “Activity on HSD-2” value is “minimal activity”. The “Rmax, capacity of the target, estimated using PK data alone” value on HSD-1 [4] was 6070 nmol. The “Average Cmax” value in series [5] is on record as 0.02 ng/mL. Moreover, the “Hepatic HSD-1 inhibition on day 6” value at hepatic HSD-1 [6] (after single low dose, 6-day wash out, day 6) is reported as above 30%. In addition, the “HSD-1 inhibition after repeated doses” value on hepatic HSD-1 [6] (all low dose groups (0.2 mg with 3 mg loading dose, 0.4, 0.7, 2 mg QD)) was “full HSD-1 inhibition”. Besides, the “Return of urinary HSD-1 ratio to baseline” value on hepatic HSD-1 [6] (approximately 16 days after the last dose, lowest dose 0.2 mg) was “incomplete return”. Also, at hepatic HSD-1 [6] (first dose of 0.7 mg), the “HSD-1 inhibition (urinary HSD-1 ratio) after the first dose” value is recorded as “substantial HSD-1 inhibition”. Moreover, the “Hepatic HSD-1 inhibition” value on hepatic HSD-1 [6] (following a single dose of 0.7 mg) is “more than 40%”.
